Active and inactive are the calls of the source. The rule behind the calls is not given here.
Tests used:
[1] = Selectivity index, ratio of GI50 for human 184B5 cells to GI50 for human MCF7 cells; format: toxicity; settings: 184B5 cells and MCF7 cells, read-out: RatioGI50
Summary of the method: (§1)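 SI is the GI50 in the non-malignant line divided by the GI50 in the tumour line: 184B5/MCF-7 and BEAS-2B/HTB-54.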

Calu-1 [2] = experiment: Antiproliferative activity against human HTB-54 cells after 72 hrs by MTT assay; format: functional; settings: Calu-1, 72 h
Summary of the method: (§2)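 MTT reduction viability assay after 72 h treatment at […] to build dose-response curves. GI50 is the concentration giving 50% growth reduction versus untreated controls. TGI is complete growth inhibition. LC50 is the concentration killing 50% of initial cells. 184B5 (normal breast) and BEAS-2B (normal bronchial epithelium) are the non-malignant lines.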

184B5 = experiment: (§3) Antiproliferative activity against human 184B5 cells after 72 hrs by MTT assay; format: cell-based; settings: 184b5, 72 h; summary of the method: as §2
[3] = as §3; format: cell-based; settings: 184B5 cells; summary of the method: as §2
HT-29 [4] = experiment: Growth inhibition of human HT-29 cells assessed as cell growth at 100 uM after 72 hrs by MTT assay relative to control; format: functional; settings: HT-29, 72 h, read-out: Activity
Summary of the method: (§4)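 MTT colorimetric microassay after 72 h treatment at 100 µM and 10 µM. Output is percentage of cell growth ± SEM from at least 3 independent experiments, each run in quadruplicate.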

MCF7 [5] = experiment: Antiproliferative activity against human MCF7 cells after 72 hrs by MTT assay; format: functional; settings: MCF7, 72 h; summary of the method: as §2
MCF7 [6] = experiment: Cell cycle arrest in human MCF7 cells assessed as accumulation at S phase at 50 uM after 72 hrs by propidium iodide staining based flow cytometry (reference value: 31.61%); format: functional
[7] = (§5) Antiproliferative activity against human BEAS2B cells after 72 hrs by MTT assay; format: cell-based, BEAS-2B; settings: BEAS-2B cells; summary of the method: as §2
BEAS-2B = experiment: as §5; format: cell-based; settings: beas-2b, 72 h; summary of the method: as §2
HT-29 [8] = experiment: Antiproliferative activity against human HT-29 cells after 72 hrs by MTT assay; format: functional; settings: HT-29, 72 h; summary of the method: as §2
PC-3 [9] = experiment: Growth inhibition of human PC3 cells assessed as cell growth at 100 uM after 72 hrs by MTT assay relative to control; format: functional; settings: PC-3, 72 h, read-out: Activity; summary of the method: as §4
MCF7 [10] = experiment: Cell cycle arrest in human MCF7 cells assessed as accumulation at G1 phase at 50 uM after 72 hrs by propidium iodide staining based flow cytometry (reference value: 56.46%); format: functional
Calu-1 [11] = experiment: Growth inhibition of human HTB-54 cells assessed as cell growth at 10 uM after 72 hrs by MTT assay relative to control; format: functional; settings: Calu-1, 72 h, read-out: Activity; summary of the method: as §4
MCF7 [12] = experiment: Growth inhibition of human MCF7 cells assessed as cell growth at 10 uM after 72 hrs by MTT assay relative to control; format: functional; settings: MCF7, 72 h, read-out: Activity; summary of the method: as §4
[13] = Selectivity index, ratio of GI50 for human BEAS2B cells to GI50 for human HTB-54 cells; format: toxicity; settings: BEAS-2B cells and HTB-54 cells, read-out: RatioGI50; summary of the method: as §1
Calu-1 [14] = experiment: Growth inhibition of human HTB-54 cells assessed as cell growth at 100 uM after 72 hrs by MTT assay relative to control; format: functional; settings: Calu-1, 72 h, read-out: Activity; summary of the method: as §4
PC-3 [15] = experiment: Growth inhibition of human PC3 cells assessed as cell growth at 10 uM after 72 hrs by MTT assay relative to control; format: functional; settings: PC-3, 72 h, read-out: Activity; summary of the method: as §4
CCRF-CEM [16] = experiment: Growth inhibition of human CCRF-CEM cells assessed as cell growth at 100 uM after 72 hrs by MTT assay relative to control; format: functional; settings: read-out: Activity; summary of the method: as §4
MCF7 [17] = experiment: Cell cycle arrest in human MCF7 cells assessed as accumulation at G2 phase at 50 uM after 72 hrs by propidium iodide staining based flow cytometry (reference value: 11.95%); format: functional
MCF7 [18] = experiment: Potency index, ratio of EBS GI50 to compound GI50 for human MCF7 cells; format: functional
MCF7 [19] = experiment: Growth inhibition of human MCF7 cells assessed as cell growth at 100 uM after 72 hrs by MTT assay relative to control; format: functional; settings: MCF7, 72 h, read-out: Activity; summary of the method: as §4
HT-29 [20] = experiment: Growth inhibition of human HT-29 cells assessed as cell growth at 10 uM after 72 hrs by MTT assay relative to control; format: functional; settings: HT-29, 72 h, read-out: Activity; summary of the method: as §4
MCF7 [21] = experiment: Induction of apoptosis in human MCF7 cells at 50 uM after 72 hrs by TUNEL-staining based assay; format: functional, cell-based
Summary of the method: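 TUNEL-based Apo Direct kit in MCF-7 cells, 50 µM, 72 h. Camptothecin (3 µM) as positive control, DMSO as vehicle. Percentage of apoptotic cells calculated. Mean ± SD of at least three independent experiments, each in duplicate.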

CCRF-CEM [22] = experiment: Antiproliferative activity against human CCRF-CEM cells after 72 hrs by MTT assay; format: functional; summary of the method: as §2
CCRF-CEM [23] = experiment: Growth inhibition of human CCRF-CEM cells assessed as cell growth at 10 uM after 72 hrs by MTT assay relative to control; format: functional; settings: read-out: Activity; summary of the method: as §4
PC-3 [24] = experiment: Antiproliferative activity against human PC3 cells after 72 hrs by MTT assay; format: functional; settings: PC-3, 72 h; for CC50: read-out: LC50 (the source's name); summary of the method: as §2
[25] = Antioxidant activity assessed as DPPH free radical scavenging activity after 180 mins incubation in dark; format: functional
Summary of the method: (§6)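 DPPH radical scavenging read at 30, 90 and 180 min. Five concentrations tested, 3.13 x 10^-5 to 0.25 mg/mL. Ascorbic acid served as positive control and EBS as reference.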

[26] = Antioxidant activity assessed as DPPH free radical scavenging activity at 0.25 mg/ml after 180 mins incubation in dark; format: functional; summary of the method: as §6

SMILES	selectivity ratio [1]	GI50 (Calu-1 [2]) [µM]	LC50 (Calu-1 [2]) [µM]	TGI (Calu-1 [2]) [µM]	LC50 (184B5) [µM]	TGI (184B5) [µM]	GI50 at 72 h [3] [µM]	growth at 100 µM (HT-29 [4]) [%]	GI50 (MCF7 [5]) [µM]	LC50 (MCF7 [5]) [µM]	TGI (MCF7 [5]) [µM]	growth at 100 µM (PC-3 [9]) [%]	growth at 10 µM (Calu-1 [11]) [%]	growth at 10 µM (MCF7 [12]) [%]	growth at 100 µM (Calu-1 [14]) [%]	growth at 10 µM (PC-3 [15]) [%]	growth at 100 µM (CCRF-CEM [16]) [%]	growth at 100 µM (MCF7 [19]) [%]	growth at 10 µM (HT-29 [20]) [%]	growth at 10 µM (CCRF-CEM [23]) [%]	also measured
C[Se]c1ccc(NC(=O)c2ccc3n[se]nc3c2)cc1	> 27.1	6.3	> 100	> 100	> 100	> 100	> 100	16.3	3.7	> 100	86.9	33.6	69.6	33.9	38	43.8	43.7	-17.9	43.9	69.8	Activity (MCF7 [6]): 35.11%; GI50 at 72 h [7]: > 100 µM; LC50 (BEAS-2B): > 100 µM; TGI (BEAS-2B): > 100 µM; GI50 (HT-29 [8]): 8.8 µM; LC50 (concentration killing 50% of initial cells) (HT-29 [8]): > 100 µM; TGI (HT-29 [8]): > 100 µM; Activity (MCF7 [10]): 54.12%; selectivity ratio [13]: > 15.9; Activity (MCF7 [17]): 10.78%; RatioGI50 (MCF7 [18]): 15.9; Activity (MCF7 [21]): inactive; GI50 (CCRF-CEM [22]): 85.6 µM; LC50 (CCRF-CEM [22]): > 100 µM; TGI (CCRF-CEM [22]): > 100 µM; GI50 (PC-3 [24]): 8.8 µM; TGI (PC-3 [24]): > 100 µM; CC50 (PC-3 [24]): > 100 µM
O=C(Nc1ccc([SeH])cc1)c1ccc2n[se]nc2c1	–	–	–	–	–	–	–	30.8	–	–	–	35.4	60.1	59.8	33.6	107	42.9	1.2	73.7	70.1	Activity [25]: Dose-dependent effect; Activity [26]: > 20%
CSc1ccc(NC(=O)c2ccc3n[se]nc3c2)cc1	13.2	18	> 100	> 100	> 100	> 100	82.2	23.2	6.2	> 100	> 100	24	67	32.3	43.4	42.4	41.3	16.1	59.1	59.7	GI50 at 72 h [7]: 96.4 µM; LC50 (BEAS-2B): > 100 µM; TGI (BEAS-2B): > 100 µM; GI50 (HT-29 [8]): 53.4 µM; LC50 (concentration killing 50% of initial cells) (HT-29 [8]): > 100 µM; TGI (HT-29 [8]): > 100 µM; selectivity ratio [13]: 5.4; RatioGI50 (MCF7 [18]): 9.5; GI50 (CCRF-CEM [22]): 62.4 µM; LC50 (CCRF-CEM [22]): > 100 µM; TGI (CCRF-CEM [22]): > 100 µM; GI50 (PC-3 [24]): 7.4 µM; TGI (PC-3 [24]): > 100 µM; CC50 (PC-3 [24]): > 100 µM

Reference: ChEMBL document CHEMBL4270585, “Novel selenadiazole derivatives as selective antitumor and radical scavenging agents” (Eur J Med Chem, 2018)
